Sampled rows, rich in hits. Any-hit rate of the full collection: about 4.9%.
STAT3 act-1: increases IL-6 driven STAT3 reporter signal | U3A cells, IL-6 STAT3-luciferase reporter, luminescence; 100% = signal with IL-6 EC80 alone | activation (% of control), % at 5.6 µM | 190,000 compounds, 0.91% hits | AID 871;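 active = activation above the screen-wide mean of compound activation plus 3 SD, cut at about 130% in these data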;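 also: 0% = background luminescence of wells with medium and substrate only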
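Material: human STAT1-deficient U3A cells with stable STAT3-luciferase reporter / Probe or stimulus: IL-6 stimulus at 33 ng/mL final / Schedule: 1 h compound pre-exposure, 6 h IL-6 stimulation, 37 °C / Technique: luminescence / Read-out basis: percent of IL-6-only median luminescence / Control set: IL-6-only high control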
STAT1 inh: reduces IFN-gamma driven STAT1 reporter signal. NIH 3T3 STAT1-luciferase reporter, luminescence. inhibition, % at 5.5 µM. 200,000 compounds, 0.35% hits;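 active = inhibition above a set limit, the mean inhibition across all tested compounds plus 3 SD, cut at about 34% in these data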;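 also: 0% = IFN-gamma with DMSO and 100% = IFN-gamma with 300 µM nifuroxazide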
NF-kB neuron act: raises NF-kB expression in human neuronal cells; fold change at 12.5 µM; 190,000 compounds, 1.6% hits; NF-kB reporter expression; stronger effect = higher value; in the data active = fold change above about 3.3
STAT3 blocker: reduces IL-6 driven STAT3 reporter signal; U3A cells, IL-6 STAT3-luciferase reporter, luminescence; host cell line lacks STAT1; inhibition, % at 5.5 µM; 190,000 compounds, 0.89% hits; AID 862;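 active = inhibition above the mean inhibition across all screened compounds plus 3 SD, cut at about 44% in these data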;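 also: 0% = DMSO only wells and 100% = 100 µM nifuroxazide control wells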
STAT1 act-1: activators of IFN-gamma induced STAT1 signaling; NIH 3T3 STAT1-luciferase reporter, luminescence; 100% = IFN-gamma alone, no compound; activation (% of control), % at 5.5 µM; 200,000 compounds, 2.6% hits; AID 932;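 active = activation above the screen-wide mean activation plus 3 SD, cut at about 130% in these data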;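 also: raw ratio to IFN-gamma control signal so 100% means no change and 0% no light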
APP 5'UTR act: APP 5'UTR luciferase reporter activation; SH-SY5Y APP 5'UTR luciferase reporter, luminescence; zero percent = DMSO vehicle wells; activation, % at 2 µM; 190,000 compounds, 1% hits; AID 1276;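 active = activation above a set limit, based on mean plus 3 SD of controls, cut at about 140% in these data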
STAT3 act-2: STAT3 activation, confirmation assay. AID 1267. 1,200 compounds, 64% hits. potentiation (% of control), % at 5.7 µM. U3A STAT3-luciferase reporter, IL-6 potentiation, luminescence; U3A cells lack STAT1; 100 means same as IL-6 alone. shares compounds with STAT3 act-1;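 active = percent activation of the STAT3 luciferase reporter above a set limit taken from the earlier primary screen, cut at about 130% in these data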;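 also: 0% = background signal of medium plus substrate and 100% = median of IL-6 with DMSO wells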
NFkB act 2: counter-screen for STAT3 activators: NF-kappaB activation; shares compounds with STAT3 act-1; AID 1309; human cells, NF-kappaB reporter activation; 1,200 compounds, 11% hits; activation (% of control), % at 5.7 µM; in the data active = activation above about 120%;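 also: reporter induced by TNF-alpha stimulation; 100% = median of stimulated DMSO wells and 0% = no signal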
STAT1 act-2: STAT1 activation in STAT3 activator counter-screen; NIH 3T3 STAT1-luciferase reporter, IFN-gamma, luminescence; activation (% of control), % at 5.7 µM; shares compounds with STAT3 act-1; 1,200 compounds, 13% hits;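 active = activation above the solvent-only control well mean plus 3 SD, set per screening run, cut at about 120% in these data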;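 also: 100% = IFN-gamma with DMSO median signal so 100% means no change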
The depositor's hits bear a star; i = inactive; . = no result given; + = active, no number.

SMILES | STAT3 act-1 | STAT1 inh | NF-kB neuron act | STAT3 blocker | STAT1 act-1 | APP 5'UTR act | STAT3 act-2 | NFkB act 2 | STAT1 act-2
Cn1c(Cc2c[nH]c3ccccc23)n[nH]c1=S | 155.0* | 2.5 | 1.13 | -54.5 | 97.7 | 3.2 | 132.6 | 104.3 | 94.8
COc1ccc(C2CC3(CC(C)(C)NC(=S)N3)Oc3cc(O)cc(C)c32)cc1OC (configuration not stated) | + | -4.2 | 1.22 | i | 102.1 | 36.6 | 692.9* | 118.4 | 121.4*
O=C(Nc1ccccn1)c1ccc2ccccc2n1 | 146.7* | -12.1 | 5.87* | -49.8 | 111.1 | 140.7* | 180.1* | 128.2* | 164.3*
O=C(N/N=C/C=C/c1ccccc1)c1ccncc1 | 97.2 | -1.5 | 1.17 | 1.9 | 101.6 | -11.3 | . | . | .
Cc1ccc(NC(=O)c2cnc(N3CCN(c4ccccn4)CC3)c3ccccc23)c(Br)c1 | 142.7* | 8.4 | 0.48 | -51.6 | 91.3 | -3.0 | 126.0 | 113.2 | 108.5
C=CCOC(=O)Nc1c(C(=O)OC)[nH]c2ccccc12 | 147.7* | 15.2 | 0.7 | -45.3 | 86.1 | -7.0 | 150.1* | 105.1 | 92.8
CN(C)C(=O)CSc1cnc2ccccc2n1 | 107.6 | -4.5 | 1.22 | -5.6 | 103.0 | -10.0 | . | . | .
COc1ccc2cc(C(=O)C3CCCN(C(=O)c4cc5nc(C)cc(C)n5n4)C3)ccc2c1 (configuration not stated) | 97.7 | -8.0 | 1.01 | 13.6 | 106.4 | 10.7 | . | . | .
O=C(CSc1nc2ccc(NC(=O)CSc3nnnn3-c3ccccc3)cc2s1)Nc1ccccc1 | 88.8 | -7.0 | 1.18 | 16.3 | 106.3 | 11.2 | . | . | .
COCc1ccc(CN2CCc3c([nH]c4ccccc34)C2C(C)(C)C)o1 (configuration not stated) | 139.8* | 16.9 | 1.36 | -44.0 | 83.3 | 15.1 | 141.0* | 104.7 | 92.7
O=S(=O)(Nc1ccc(N2CCOCC2)cc1)c1ccc(F)cc1F | 93.4 | 1.0 | 1.15 | 8.7 | 99.7 | -1.9 | . | . | .
Cc1ccccc1NS(=O)(=O)c1ccc2[nH]c(=O)[nH]c2c1 | 99.2 | 2.0 | 1.13 | 2.3 | 96.8 | 1.7 | . | . | .
O=C1CN(C(=O)c2ccc(Br)o2)C(c2ccccc2)c2cc(Br)ccc2N1 (configuration not stated) | 142.4* | 1.4 | 1.56 | -46.9 | 98.7 | -4.8 | 138.7* | 100.4 | 111.3
CCCNC(=O)Cn1c2ccccc2c2nc(=O)cc(C)n21 | 169.9* | 5.0 | 0.95 | -71.0 | 95.5 | -9.6 | 158.3* | 101.5 | 94.0
CCOC(=O)N1CCN(C(=O)/C(=C/c2ccc(Br)cc2)NC(=O)c2ccc(OC)cc2)CC1 | 92.9 | -2.0 | 1.34 | 9.8 | 101.3 | 20.2 | . | . | .
CCOC(=O)c1[nH]c2ccccc2c1NC(=S)Nc1cccc(C)c1 | 162.5* | 1.9 | 1.14 | -72.8 | 98.3 | 11.9 | 154.5* | 99.6 | 86.8
O=C(O)c1ccc(/C=N/N2CCN(Cc3ccccc3)CC2)cc1 | 103.2 | 2.7 | 1.18 | -6.5 | 99.7 | -19.9 | . | . | .
N#C/C(=C\c1ccc(-c2ccc(C(=O)O)cc2)o1)c1nc2ccccc2[nH]1 | 189.4* | -32.7 | 1.13 | -97.2 | 128.4 | 36.9 | 204.6* | 134.2* | 140.5*
CNc1cc([N+](=O)[O-])ccc1N/C=C/C(=O)c1cccs1 | 176.3* | -5.9 | 0.47 | -91.5 | 105.4 | 3.2 | 152.7* | 105.7 | 101.0
COc1ccc(C2C(C(=O)c3cccs3)=C(O)C(=O)N2c2nncs2)cc1 (configuration not stated) | 150.3* | -1.4 | 1.36 | -51.4 | 101.3 | 6.7 | 128.9 | 103.0 | 99.2
O=C1OCC2=C1C(c1ccc(F)cc1)c1cc3c(cc1N2)OCCO3 (configuration not stated) | 138.3* | 1.4 | 2.88 | -38.5 | 98.6 | -93.7 | 96.5 | 104.9 | 101.3
CC(=O)Nc1nc2ccccc2[nH]1 | 97.6 | -13.7 | 1.18 | 8.3 | 110.3 | 17.1 | . | . | .
Brc1ccc(-c2nnc(-c3cccc(Br)c3)o2)cc1 | 91.9 | -11.2 | 1.36 | 13.1 | 110.2 | 1.0 | . | . | .
